Assay results as given in ChEMBL document CHEMBL2424622, “Development of amino-pyrimidine inhibitors of c-Jun N-terminal kinase (JNK): kinase profiling guided optimization of a 1,2,3-benzotriazole lead” (Bioorg Med Chem Lett, 2013).

Assays:
[1] = target: T1, Non-receptor tyrosine-protein kinase TNK1 (Homo sapiens) (UniProt Q13470); assay: Competitive binding affinity to TNK1 (unknown origin) at 10 uM in presence of ATP relative to control
T1 sequence (whole entry): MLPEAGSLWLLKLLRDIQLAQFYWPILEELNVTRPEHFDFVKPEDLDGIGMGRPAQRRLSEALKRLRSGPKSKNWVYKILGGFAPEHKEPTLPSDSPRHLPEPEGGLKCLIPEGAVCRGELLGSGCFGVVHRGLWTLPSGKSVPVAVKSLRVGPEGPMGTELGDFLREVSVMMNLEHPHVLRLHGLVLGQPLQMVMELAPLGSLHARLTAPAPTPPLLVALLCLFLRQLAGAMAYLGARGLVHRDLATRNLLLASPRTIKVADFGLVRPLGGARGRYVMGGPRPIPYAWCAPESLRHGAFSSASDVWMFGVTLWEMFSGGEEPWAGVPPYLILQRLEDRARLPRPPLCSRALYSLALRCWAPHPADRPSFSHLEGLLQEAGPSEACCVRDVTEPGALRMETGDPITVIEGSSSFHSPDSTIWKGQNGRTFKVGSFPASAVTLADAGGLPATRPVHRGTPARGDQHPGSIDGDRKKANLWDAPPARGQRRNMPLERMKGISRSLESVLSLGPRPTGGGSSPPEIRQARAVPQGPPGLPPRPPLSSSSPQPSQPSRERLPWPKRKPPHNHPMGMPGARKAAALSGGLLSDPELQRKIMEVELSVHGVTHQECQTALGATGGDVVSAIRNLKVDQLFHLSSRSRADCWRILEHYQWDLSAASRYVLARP

[2] = target: Ribosomal protein S6 kinase alpha-1 (Homo sapiens, UniProt Q15418); assay: Competitive binding affinity to RPS6KA1 kinase domain 2 (unknown origin) at 10 uM in presence of ATP relative to control
[3] = target: T2, Inhibitor of nuclear factor kappa-B kinase subunit epsilon (Homo sapiens) (UniProt Q14164); assay: Competitive binding affinity to IKKepsilon (unknown origin) at 10 uM in presence of ATP relative to control
T2 sequence (whole entry): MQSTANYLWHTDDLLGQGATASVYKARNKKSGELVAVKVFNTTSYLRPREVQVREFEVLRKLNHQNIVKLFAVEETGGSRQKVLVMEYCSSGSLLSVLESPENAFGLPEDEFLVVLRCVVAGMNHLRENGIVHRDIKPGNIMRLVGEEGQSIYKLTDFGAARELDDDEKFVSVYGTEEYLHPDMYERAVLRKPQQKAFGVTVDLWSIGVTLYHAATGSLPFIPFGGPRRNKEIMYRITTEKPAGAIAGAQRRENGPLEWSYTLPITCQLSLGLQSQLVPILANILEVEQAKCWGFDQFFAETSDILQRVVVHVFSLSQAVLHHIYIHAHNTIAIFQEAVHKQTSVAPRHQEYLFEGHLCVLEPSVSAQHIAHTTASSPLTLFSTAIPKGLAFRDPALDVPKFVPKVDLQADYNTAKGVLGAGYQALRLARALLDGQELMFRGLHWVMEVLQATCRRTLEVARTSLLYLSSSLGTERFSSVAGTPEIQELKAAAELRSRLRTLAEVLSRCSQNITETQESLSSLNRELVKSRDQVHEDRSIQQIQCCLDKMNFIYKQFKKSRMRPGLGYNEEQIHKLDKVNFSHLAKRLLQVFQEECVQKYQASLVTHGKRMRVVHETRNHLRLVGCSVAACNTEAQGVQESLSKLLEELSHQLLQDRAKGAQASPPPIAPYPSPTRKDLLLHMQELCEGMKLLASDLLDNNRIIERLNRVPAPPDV

[4] = system: Tyrosine-protein kinase ABL1 (Homo sapiens), P00519 [T315I]; assay: Competitive binding affinity to ABL1 T315I mutant (unknown origin) at 10 uM in presence of ATP relative to control
Procedure, shortened: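 In vitro ATP-site competition binding assay across a diverse panel of 128 kinases, with each compound tested at a single concentration. Kinase binding is expressed relative to control.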

[5] = system: Tyrosine-protein kinase ABL1 (Homo sapiens), P00519 [H396P]; assay: Competitive binding affinity to ABL1 H396P mutant (unknown origin) at 10 uM in presence of ATP relative to control
[6] = target: Bone morphogenetic protein receptor type-1A (Homo sapiens) (UniProt P36894); assay: Competitive binding affinity to BMPR1A (unknown origin) at 10 uM in presence of ATP relative to control
[7] = target: Fibroblast growth factor receptor 4 (Homo sapiens) (UniProt P22455); assay: Competitive binding affinity to FGFR4 (unknown origin) at 10 uM in presence of ATP relative to control
Procedure, shortened: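 In vitro ATP-site competition binding assay, part of profiling against a diverse panel of 128 kinases. Each compound was tested at a single concentration of 10 µM. Kinome selectivity was summarized as S15 selectivity scores.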

[8] = target: Protein kinase C theta type (Homo sapiens) (UniProt Q04759); assay: Competitive binding affinity to PRKCQ (unknown origin) at 10 uM in presence of ATP relative to control
Sequence of Protein kinase C theta type (Homo sapiens) (Q04759 whole entry, looked up): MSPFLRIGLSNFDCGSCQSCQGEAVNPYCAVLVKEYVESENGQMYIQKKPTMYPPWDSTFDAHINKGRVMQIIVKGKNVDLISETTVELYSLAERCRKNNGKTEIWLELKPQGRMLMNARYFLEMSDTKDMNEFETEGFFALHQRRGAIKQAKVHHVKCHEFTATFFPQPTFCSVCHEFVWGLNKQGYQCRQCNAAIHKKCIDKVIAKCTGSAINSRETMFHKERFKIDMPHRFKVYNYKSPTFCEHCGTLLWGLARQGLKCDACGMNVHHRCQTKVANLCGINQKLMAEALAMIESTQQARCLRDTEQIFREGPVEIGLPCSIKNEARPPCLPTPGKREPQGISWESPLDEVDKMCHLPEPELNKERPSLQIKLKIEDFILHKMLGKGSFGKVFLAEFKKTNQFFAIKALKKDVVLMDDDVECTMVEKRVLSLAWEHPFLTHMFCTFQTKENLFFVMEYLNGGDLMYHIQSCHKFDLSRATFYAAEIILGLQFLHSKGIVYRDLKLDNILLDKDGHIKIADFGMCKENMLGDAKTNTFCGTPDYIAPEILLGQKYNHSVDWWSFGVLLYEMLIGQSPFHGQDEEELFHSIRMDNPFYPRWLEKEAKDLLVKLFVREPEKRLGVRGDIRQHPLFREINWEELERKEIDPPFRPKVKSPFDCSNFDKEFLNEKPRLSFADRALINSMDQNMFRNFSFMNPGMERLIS

Sequence of Ribosomal protein S6 kinase alpha-1 (Q15418 whole entry, the tested form may be a part): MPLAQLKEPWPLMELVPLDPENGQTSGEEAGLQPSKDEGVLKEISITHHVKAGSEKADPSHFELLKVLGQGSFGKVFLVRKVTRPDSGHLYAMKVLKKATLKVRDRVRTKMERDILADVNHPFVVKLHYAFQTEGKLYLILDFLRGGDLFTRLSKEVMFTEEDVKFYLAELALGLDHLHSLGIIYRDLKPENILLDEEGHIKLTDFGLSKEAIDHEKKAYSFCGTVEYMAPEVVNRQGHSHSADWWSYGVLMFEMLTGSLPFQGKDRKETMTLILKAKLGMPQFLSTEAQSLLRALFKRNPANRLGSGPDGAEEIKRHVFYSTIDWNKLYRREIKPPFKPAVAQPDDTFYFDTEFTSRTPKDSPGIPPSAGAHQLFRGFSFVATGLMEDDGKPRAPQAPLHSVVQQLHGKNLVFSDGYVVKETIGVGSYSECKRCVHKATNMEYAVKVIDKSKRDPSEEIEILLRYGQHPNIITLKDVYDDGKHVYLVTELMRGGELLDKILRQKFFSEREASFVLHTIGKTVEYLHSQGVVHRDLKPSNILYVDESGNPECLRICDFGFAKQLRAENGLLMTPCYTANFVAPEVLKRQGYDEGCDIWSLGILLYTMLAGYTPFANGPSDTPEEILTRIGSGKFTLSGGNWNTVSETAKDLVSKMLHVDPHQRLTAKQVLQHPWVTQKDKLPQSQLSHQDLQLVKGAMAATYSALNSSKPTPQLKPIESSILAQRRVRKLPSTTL
Sequence of Fibroblast growth factor receptor 4 (Homo sapiens) (P22455 22-802 limits assumed): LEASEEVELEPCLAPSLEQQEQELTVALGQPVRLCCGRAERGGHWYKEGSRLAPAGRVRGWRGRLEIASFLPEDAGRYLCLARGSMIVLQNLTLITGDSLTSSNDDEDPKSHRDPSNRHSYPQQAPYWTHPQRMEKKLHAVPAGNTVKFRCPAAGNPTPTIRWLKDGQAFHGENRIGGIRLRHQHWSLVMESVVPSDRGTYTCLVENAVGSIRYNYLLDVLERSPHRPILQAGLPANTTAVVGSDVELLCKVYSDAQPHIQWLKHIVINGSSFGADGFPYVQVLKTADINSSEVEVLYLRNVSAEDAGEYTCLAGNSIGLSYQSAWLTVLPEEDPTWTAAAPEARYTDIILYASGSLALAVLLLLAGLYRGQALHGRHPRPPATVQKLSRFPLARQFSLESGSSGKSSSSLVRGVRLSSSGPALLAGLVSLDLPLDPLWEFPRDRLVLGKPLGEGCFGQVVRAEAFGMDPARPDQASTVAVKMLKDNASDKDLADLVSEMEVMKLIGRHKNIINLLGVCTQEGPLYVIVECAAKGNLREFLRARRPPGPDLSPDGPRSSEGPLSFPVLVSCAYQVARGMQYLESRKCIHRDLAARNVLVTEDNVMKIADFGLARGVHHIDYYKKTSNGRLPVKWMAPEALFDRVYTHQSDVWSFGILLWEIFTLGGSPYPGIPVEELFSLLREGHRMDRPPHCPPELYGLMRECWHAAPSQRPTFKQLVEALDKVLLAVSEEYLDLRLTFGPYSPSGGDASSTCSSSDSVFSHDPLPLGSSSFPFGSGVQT
Sequence of Bone morphogenetic protein receptor type-1A (Homo sapiens) (P36894 whole entry): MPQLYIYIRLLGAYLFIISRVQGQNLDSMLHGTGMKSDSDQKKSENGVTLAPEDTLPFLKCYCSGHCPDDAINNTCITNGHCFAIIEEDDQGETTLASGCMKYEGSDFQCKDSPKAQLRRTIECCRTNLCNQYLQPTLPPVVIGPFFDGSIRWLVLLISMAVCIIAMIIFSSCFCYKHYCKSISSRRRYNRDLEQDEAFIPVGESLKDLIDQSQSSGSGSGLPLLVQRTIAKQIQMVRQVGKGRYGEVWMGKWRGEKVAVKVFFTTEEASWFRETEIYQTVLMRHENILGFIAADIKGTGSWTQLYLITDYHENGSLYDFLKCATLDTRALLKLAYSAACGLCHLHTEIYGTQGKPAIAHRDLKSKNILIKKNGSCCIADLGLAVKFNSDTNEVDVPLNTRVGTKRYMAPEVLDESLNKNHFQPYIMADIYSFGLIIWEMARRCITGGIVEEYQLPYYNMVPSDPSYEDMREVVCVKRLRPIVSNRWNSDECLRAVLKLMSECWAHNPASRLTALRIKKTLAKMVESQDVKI

inhibition [1] [%]	inhibition [2] [%]	inhibition [3] [%]	inhibition [4] [%]	inhibition [5] [%]	inhibition [6] [%]	inhibition [7] [%]	inhibition [8] [%]	SMILES
< 50	100	< 50	< 50	< 50	< 50	< 50	< 50	O[C@H]1CC[C@H](Nc2nccc(-n3ncc4ccccc43)n2)CC1
< 50	95	< 50	< 50	< 50	< 50	< 50	< 50	O[C@H]1CC[C@H](Nc2nccc(-n3ccc4ccccc43)n2)CC1
81	–	–	96	< 50	< 50	< 50	–	O[C@H]1CC[C@H](Nc2nccc(-c3n[nH]c4ccccc34)n2)CC1
< 50	100	< 50	< 50	< 50	< 50	< 50	< 50	O[C@H]1CC[C@H](Nc2nccc(-n3nnc4ccccc43)n2)CC1
